ChEMBL document CHEMBL4007422 (J Med Chem, 2017)
pIC50, pKi: −log10 of the molar value. Activity calls are given as the source filed them. No cut-off for these calls is given here.

Legend:
[1] = target: 5-hydroxytryptamine receptor 2A (Homo sapiens) (UniProt P28223); experiment: Displacement of [3H]-Ketanserine from recombinant human 5-HT2A receptor expressed in CHOK1 cell membranes after 60 mins by microbeta scintillation counting analysis
[2] = target: T1, 5-hydroxytryptamine receptor 1A (Homo sapiens) (UniProt P08908); experiment: Displacement of [3H]-8-OH-DPAT from recombinant human 5-HT1A receptor expressed in HEK293 EBNA cell membranes after 120 mins by microbeta scintillation counting analysis
T1 sequence (whole entry): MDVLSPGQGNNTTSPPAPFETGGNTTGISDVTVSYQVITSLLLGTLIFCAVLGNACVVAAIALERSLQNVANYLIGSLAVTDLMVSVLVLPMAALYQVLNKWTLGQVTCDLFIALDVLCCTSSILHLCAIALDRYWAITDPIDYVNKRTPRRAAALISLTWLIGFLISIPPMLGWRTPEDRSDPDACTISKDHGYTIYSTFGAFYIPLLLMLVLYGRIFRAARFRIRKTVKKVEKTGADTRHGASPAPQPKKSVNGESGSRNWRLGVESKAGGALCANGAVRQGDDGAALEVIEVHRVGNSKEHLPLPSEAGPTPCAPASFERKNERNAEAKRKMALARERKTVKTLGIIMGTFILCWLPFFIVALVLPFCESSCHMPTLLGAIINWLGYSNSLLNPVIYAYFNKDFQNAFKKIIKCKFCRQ

Rattus norvegicus [3] = experiment: (§1) Oral bioavailability in Wistar rat at 10 mg/kg by LC-MS/MS analysis; assay type: ADME, organism-based; settings: in vivo
Cytochrome P450 2D6 = Cytochrome P450 2D6 (Homo sapiens, UniProt P10635); experiment: Inhibition of CYP2D6 in human liver microsomes in presence of NADPH by LC-MS/MS analysis
Rattus norvegicus [4] = experiment: (§2) AUC (0 to t) in Wistar rat at 10 mg/kg, po by LC-MS/MS analysis; assay type: ADME, organism-based; settings: in vivo
[5] = target: 5-hydroxytryptamine receptor 7 (Rattus norvegicus) (UniProt P32305); experiment: Binding affinity to recombinant rat 5-HT7 receptor expressed in CHOK1 cells assessed as inhibition of 5-HT stimulated cAMP accumulation after 4 hrs by luciferase reporter gene assay; assay type: cell-based
[6] = Apparent volume of distribution in Wistar rat at 10 mg/kg, iv by LC-MS/MS analysis; assay type: ADME, organism-based; settings: in vivo, read-out: Vz
[7] = Cmax in Wistar rat at 10 mg/kg, po by LC-MS/MS analysis; assay type: ADME, organism-based; parameters: dose 10 mg/kg, route oral; settings: in vivo
[8] = target: T2, 5-hydroxytryptamine receptor 2C (Homo sapiens) (UniProt P28335); experiment: Displacement of [3H]-Mesulergine from recombinant human 5-HT2C receptor expressed in HEK293 cell membranes after 180 mins by microbeta scintillation counting analysis
T2 sequence (whole entry): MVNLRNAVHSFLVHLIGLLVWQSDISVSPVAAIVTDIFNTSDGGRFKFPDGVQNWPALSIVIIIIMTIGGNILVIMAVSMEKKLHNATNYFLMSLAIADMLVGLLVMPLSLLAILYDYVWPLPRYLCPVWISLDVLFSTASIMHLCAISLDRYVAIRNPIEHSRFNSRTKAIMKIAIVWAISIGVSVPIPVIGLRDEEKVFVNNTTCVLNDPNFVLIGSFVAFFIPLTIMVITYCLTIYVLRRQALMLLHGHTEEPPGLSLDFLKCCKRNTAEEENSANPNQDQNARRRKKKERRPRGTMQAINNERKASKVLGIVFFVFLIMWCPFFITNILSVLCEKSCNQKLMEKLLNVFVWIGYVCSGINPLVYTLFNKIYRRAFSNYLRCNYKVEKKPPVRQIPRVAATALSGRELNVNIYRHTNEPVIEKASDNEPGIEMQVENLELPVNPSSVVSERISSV

[9] = target: 5-hydroxytryptamine receptor 4 (Homo sapiens) (UniProt Q13639); experiment: Displacement of [3H]-GR113808 from recombinant human 5-HT4B receptor expressed in Chem1 cell membranes after 120 mins by microbeta scintillation counting analysis
[10] = Half life in Wistar rat at 10 mg/kg, iv by LC-MS/MS analysis; assay type: ADME, organism-based; settings: in vivo
Cytochrome P450 3A4 = Cytochrome P450 3A4 (Homo sapiens, UniProt P08684)
Rattus norvegicus [11] = experiment: Increase in acetylcholine level in Wistar rat ventral hippocampus at 1 mg/kg, sc after 4 hrs in presence of 1 mg/kg of donepezil administered sc by LC-MS/MS based microdialysis method relative to control; assay type: functional
[12] = as §1; assay type: ADME, organism-based; settings: Wistar, in vivo
[13] = as §2; assay type: ADME, organism-based; settings: Wistar, in vivo
[14] = Clearance in Wistar rat at 10 mg/kg, iv by LC-MS/MS analysis; assay type: ADME, organism-based; settings: in vivo
[15] = target: T3, 5-hydroxytryptamine receptor 6 (Homo sapiens, UniProt P50406); experiment: Antagonist activity at recombinant human 5-HT6 receptor expressed in CHO cells assessed as inhibition of 5-HT stimulated cAMP accumulation after 4 hrs by luciferase reporter gene assay; assay type: functional, cell-based
How it was run: (§3)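 Stable CHO line expressing recombinant human 5-HT6 receptor with a pCRE-luciferase reporter, a nonradioactive cell-based format. Output is Kb (nM), the mean of duplicate experiments, with Imax (%) also reported.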

Rattus norvegicus [16] = experiment: Reversal of time-induced amnesia in Wistar rat at 10 mg/kg, po administered 60 mins prior to testing measured for 3 mins by object recognition test; assay type: functional, organism-based
How it was run: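 Time-induced object recognition task in rats. Oral dosing at 1, 3 and 10 mg/kg given 60 min before the test; vehicle water for injection 1 mL/kg p.o.; n = 7−12/group. Exploration of novel versus familiar object compared by paired t-test.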

[17] = target: T3, 5-hydroxytryptamine receptor 6; experiment: Antagonist activity at recombinant human 5-HT6 receptor expressed in CHO cells assessed as inhibition of 5-HT stimulated cAMP accumulation after 4 hrs by luciferase reporter gene assay relative to control; assay type: functional, cell-based; how it was run: as §3
[18] = target: T3, 5-hydroxytryptamine receptor 6; experiment: Displacement of [3H]-LSD from recombinant human 5-HT6 receptor expressed in HEK293 cells after 60 mins; assay type: cell-based
[19] = Ratio of drug uptake in Wistar rat brain to plasma at 10 mg/kg, po by LC-MS/MS analysis; assay type: ADME, organism-based; settings: read-out: BPR
Rattus norvegicus [20] = experiment: Reversal of time-induced amnesia in Wistar rat at 1 to 3 mg/kg, sc administered 60 mins prior to testing measured for 3 mins by object recognition test; assay type: functional, organism-based

5-hydroxytryptamine receptor 4 (Homo sapiens), sequence (Q13639 whole entry): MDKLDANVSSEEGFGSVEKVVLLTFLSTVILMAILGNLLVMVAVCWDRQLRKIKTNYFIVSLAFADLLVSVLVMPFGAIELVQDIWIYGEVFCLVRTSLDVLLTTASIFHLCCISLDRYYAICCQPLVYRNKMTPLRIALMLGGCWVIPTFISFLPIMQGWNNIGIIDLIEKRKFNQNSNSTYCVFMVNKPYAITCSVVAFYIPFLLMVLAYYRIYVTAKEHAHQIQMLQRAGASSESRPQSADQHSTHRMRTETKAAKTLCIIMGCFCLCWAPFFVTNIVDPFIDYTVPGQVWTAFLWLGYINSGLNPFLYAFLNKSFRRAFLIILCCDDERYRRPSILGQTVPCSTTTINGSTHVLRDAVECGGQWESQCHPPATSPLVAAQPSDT
5-hydroxytryptamine receptor 2A (Homo sapiens), sequence (P28223 whole entry): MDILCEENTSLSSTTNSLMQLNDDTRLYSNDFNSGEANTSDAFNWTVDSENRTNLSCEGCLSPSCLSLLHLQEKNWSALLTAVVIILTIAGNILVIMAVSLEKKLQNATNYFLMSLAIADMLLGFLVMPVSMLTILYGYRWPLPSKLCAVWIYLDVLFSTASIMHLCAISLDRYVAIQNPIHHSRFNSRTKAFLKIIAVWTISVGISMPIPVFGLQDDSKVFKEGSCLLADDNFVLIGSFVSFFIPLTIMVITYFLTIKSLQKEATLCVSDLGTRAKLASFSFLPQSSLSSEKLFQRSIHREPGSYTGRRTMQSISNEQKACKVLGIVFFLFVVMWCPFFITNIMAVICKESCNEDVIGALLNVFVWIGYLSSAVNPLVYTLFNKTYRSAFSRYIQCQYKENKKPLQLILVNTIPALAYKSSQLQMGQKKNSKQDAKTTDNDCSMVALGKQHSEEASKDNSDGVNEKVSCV
Cytochrome P450 3A4, sequence (P08684 whole entry): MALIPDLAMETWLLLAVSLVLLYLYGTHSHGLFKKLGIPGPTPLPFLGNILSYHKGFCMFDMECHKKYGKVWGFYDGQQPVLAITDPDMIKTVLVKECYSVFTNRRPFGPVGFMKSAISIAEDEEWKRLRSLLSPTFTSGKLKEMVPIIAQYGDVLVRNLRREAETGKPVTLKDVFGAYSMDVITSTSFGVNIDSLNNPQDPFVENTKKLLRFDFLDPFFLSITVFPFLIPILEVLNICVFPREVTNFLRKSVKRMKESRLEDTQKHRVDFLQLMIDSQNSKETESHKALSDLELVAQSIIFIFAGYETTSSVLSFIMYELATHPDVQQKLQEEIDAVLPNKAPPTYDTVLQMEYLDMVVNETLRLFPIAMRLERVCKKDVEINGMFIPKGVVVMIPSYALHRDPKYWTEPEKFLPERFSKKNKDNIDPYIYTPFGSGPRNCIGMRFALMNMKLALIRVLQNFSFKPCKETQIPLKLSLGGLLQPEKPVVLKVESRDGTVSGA
Cytochrome P450 2D6, sequence (P10635 whole entry): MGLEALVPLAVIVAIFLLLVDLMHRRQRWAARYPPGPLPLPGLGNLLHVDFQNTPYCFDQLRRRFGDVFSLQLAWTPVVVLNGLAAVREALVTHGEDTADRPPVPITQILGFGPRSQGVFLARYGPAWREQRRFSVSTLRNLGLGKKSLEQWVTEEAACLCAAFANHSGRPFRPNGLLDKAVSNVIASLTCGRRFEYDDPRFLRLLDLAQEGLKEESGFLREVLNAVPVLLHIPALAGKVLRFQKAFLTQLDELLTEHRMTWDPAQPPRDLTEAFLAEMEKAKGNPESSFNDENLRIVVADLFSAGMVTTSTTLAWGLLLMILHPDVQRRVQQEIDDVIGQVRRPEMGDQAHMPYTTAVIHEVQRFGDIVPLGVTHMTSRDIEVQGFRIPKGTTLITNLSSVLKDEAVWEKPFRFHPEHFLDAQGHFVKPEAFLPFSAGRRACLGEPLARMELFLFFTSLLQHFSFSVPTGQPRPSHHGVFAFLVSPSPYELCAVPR
5-hydroxytryptamine receptor 7 (Rattus norvegicus), sequence (P32305 whole entry): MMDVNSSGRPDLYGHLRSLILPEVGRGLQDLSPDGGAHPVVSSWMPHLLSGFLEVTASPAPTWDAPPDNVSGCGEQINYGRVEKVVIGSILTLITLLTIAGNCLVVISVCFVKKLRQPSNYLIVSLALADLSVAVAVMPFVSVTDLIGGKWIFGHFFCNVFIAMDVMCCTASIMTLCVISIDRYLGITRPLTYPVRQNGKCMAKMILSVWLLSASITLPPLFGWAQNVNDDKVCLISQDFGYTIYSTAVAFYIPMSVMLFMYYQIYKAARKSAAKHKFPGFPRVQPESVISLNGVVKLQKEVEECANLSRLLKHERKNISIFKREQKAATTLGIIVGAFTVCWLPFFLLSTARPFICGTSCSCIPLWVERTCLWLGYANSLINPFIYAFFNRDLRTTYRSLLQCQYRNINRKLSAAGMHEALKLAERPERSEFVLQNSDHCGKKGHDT
T3 sequence (P50406 whole entry): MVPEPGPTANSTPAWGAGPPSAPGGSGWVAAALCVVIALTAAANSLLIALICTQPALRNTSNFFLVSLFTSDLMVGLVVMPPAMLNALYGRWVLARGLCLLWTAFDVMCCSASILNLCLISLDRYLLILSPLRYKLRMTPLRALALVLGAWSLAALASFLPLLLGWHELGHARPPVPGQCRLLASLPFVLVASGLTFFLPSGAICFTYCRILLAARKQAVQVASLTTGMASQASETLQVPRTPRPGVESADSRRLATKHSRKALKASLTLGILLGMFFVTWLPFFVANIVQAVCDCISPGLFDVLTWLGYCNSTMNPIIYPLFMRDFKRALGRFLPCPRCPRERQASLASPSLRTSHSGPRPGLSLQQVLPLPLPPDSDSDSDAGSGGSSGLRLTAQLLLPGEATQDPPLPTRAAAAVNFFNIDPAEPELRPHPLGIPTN

Activity [1] | Activity [2] | pIC50 (Cytochrome P450 2D6) | Activity [5] | Vd [6] | Cmax [7] | Activity [8] | Activity [9] | half-life [10] | pIC50 (Cytochrome P450 3A4) | bioavailability [12] | AUC(0-t) [13] | clearance [14] | Kb [15] | Imax [17] | pKi [18] | Compound | other results
Active | inactive | 5.72 | inactive | 49.5 L/kg | 22 ng/mL | inactive | inactive | 5.7 h | 5.66 |  |  |  |  |  |  | COc1ccc2c(c1)c(CN1CCCN(C)CC1)cn2S(=O)(=O)c1ccc(C(C)C)cc1.Cl.Cl | F (Rattus norvegicus [3]): 4%; AUCt (Rattus norvegicus [4]): 157 ng·h/mL
 |  |  |  |  |  |  |  |  |  |  |  |  |  |  |  | CC12CC3CC(C)(C1)CC(N)(C3)C2 [MEMANTINE] | Activity (Rattus norvegicus [11]): 1203%
 | inactive | 4.90 | inactive | 19.2 L/kg | 55 ng/mL | inactive | inactive | 2.52 h | 5.77 | 13.5% | 249 ng·h/mL | 92 mL/min/kg |  |  |  | COc1ccc2c(c1)c(CN1CCN(C)CC1)cn2S(=O)(=O)c1ccc(F)cc1.CS(=O)(=O)O.CS(=O)(=O)O | 
Active | inactive | 5.11 | inactive | 3.2 L/kg | 1900 ng/mL | inactive | inactive | 1.93 h | 5.85 | 91.4% | 7740 ng·h/mL | 19.5 mL/min/kg | 14 nM | 99% | 8.40 | CC(C)c1ccc(S(=O)(=O)n2cc(CN3CCN(C)CC3)c3cc(F)ccc32)cc1.Cl.Cl | Activity (Rattus norvegicus [16]): Active; Kp [19]: 0.95
Active | inactive | < 5.00 | inactive | 1.2 L/kg | 1220 ng/mL | inactive | inactive | 0.89 h | < 5.00 | 21.4% | 2220 ng·h/mL | 14.9 mL/min/kg |  |  |  | CN1CCN(Cc2cn(S(=O)(=O)c3ccccc3)c3ccccc23)CC1.Cl.Cl | Activity (Rattus norvegicus [16]): Active; Kp [19]: 0.82
 |  |  |  |  |  |  |  |  |  |  |  |  |  |  |  | CN(C)CCCOc1ccc2[nH]nc(S(=O)(=O)c3cccc4ccccc34)c2c1 | Activity (Rattus norvegicus [20]): Active
Active | inactive |  | inactive | 6.3 L/kg | 125 ng/mL | inactive | inactive | 1.5 h |  | 17.5% | 221 ng·h/mL | 75 mL/min/kg | 12.3 nM | 98% | 8.06 | CN1CCN(Cc2cn(S(=O)(=O)c3ccc(F)cc3)c3ccccc23)CC1 | 
Active | inactive | 4.48 | inactive | 5.3 L/kg | 56.4 ng/mL | inactive | inactive | 1.12 h | 5.73 | 4.9% | 151 ng·h/mL | 54 mL/min/kg |  |  |  | COc1ccc2c(c1)c(CN1CCN(C)CC1)cn2S(=O)(=O)c1ccc(C(C)C)cc1.CS(=O)(=O)O.CS(=O)(=O)O | 
Active | inactive | 5.01 | inactive | 6.1 L/kg | 45.6 ng/mL | inactive | inactive | 2.12 h |  | 10.7% | 138 ng·h/mL | 65 mL/min/kg | 9.8 nM | 98% | 7.94 | COc1cccc2c1c(CN1CCN(C)CC1)cn2S(=O)(=O)c1ccc(C(C)C)cc1.Cl.Cl | 
